B1: G-CSF: cytokine granulocyte colony stimulation factor (protein, UniProt P09919 31-207, looked up)
Granulocyte …: TPLGPASSLPQSFLLKCLEQVRKIQGDGAALQEKLVSECATYKLCHPEELVLLGHSLGIPWAPLSSCPSQALQLAGCLSQLHSGLFLYQGLLQALEGISPELGPTLDTLQLDVADFATTIWQQMEELGMAPALQPTQGAMPAFASAFQRRAGGVLVASHLQSFLEVSYRVLRHLAQP

Legend:
TET2 [1] = test: Total TET activity; assay type: cell-based, human; details: inhibitor 10 nM for 1 hr prior to FLT3L stimulation for 30 minutes; CD34+ stem/early progenitors; three biological replicates
Procedure, shortened: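 Healthy-donor CD34+ cells, CliniMACS-purified, cultured 4 days in IMDM, 20% human serum, TPO/FLT3L/IL-3/IL-6 (20 ng/mL each), SCF 100 ng/mL. Cytokine-washed, held 4 hrs in IMDM/1% BSA, inhibitor 1 hr, then FLT3L (100 ng/ml) 30 min. Nuclear lysates (Bradford-normalised) on 5-mC-coated wells, 5-hmC detected fluorometrically. Standard curve 0–2 ng, ng/min/mg. Unstimulated and stimulated controls; mean ± SEM, three biological replicates.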

TET2 [2] = test: TET2 activity and 5-hmC levels upon TPO or G-CSF stimulation; assay type: cell-based; details: Fig. S1A-D
Procedure, shortened: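 Total TET activity was measured in nuclear lysates, with protein quantified by Bradford assay, using a fluorescence ELISA in which plate-coated 5-mC substrate is converted to 5-hmC and detected with an anti-5-hmC antibody. 5-hmC content was measured on 200 ng DNA per assay and expressed as a percentage of total DNA.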

Molecule	Effect on FLT3L-stimulated TET2 activity (TET2 [1])	5hm-C levels upon cytokine stimulation (TET2 [2])	TET2 activity upon cytokine stimulation (TET2 [2])
CC(C)(C)c1cc(NC(=O)Nc2ccc(-c3cn4c(n3)sc3cc(OCCN5CCOCC5)ccc34)cc2)no1 [AC2220]	Inhibition of TET2 activity	–	–
CNC(=O)c1cc(Oc2ccc(NC(=O)Nc3ccc(Cl)c(C(F)(F)F)c3)cc2)ccn1 [Sorafenib]	Inhibition of TET2 activity	–	–
TPO: cytokine thrombopoietin	–	increased	increased
B1	–	increased	increased

Source: article PMC6697164 (Cancer discovery, 2019)
